Compound activity from PubChem BioAssay.
TRPC4 act – activators of mouse TRPC4 channel, primary screen, Fluo4 calcium, HEK293 TRPC4beta/mu-opioid cells; Short transient receptor potential channel 4 (Mus musculus), Q9QUQ5; Fluo4 calcium fluorescence; active compounds read high; B-score at 10 µM; 0.49% of 310,000 active;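 active = B-score above 5 SD of library B-scores, and initial fluorescence ratio not above library mean plus 5 SD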;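 note: positive B-score marks a calcium rise read as TRPC4 activation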
Target sequence (Q9QUQ5 whole entry, looked up): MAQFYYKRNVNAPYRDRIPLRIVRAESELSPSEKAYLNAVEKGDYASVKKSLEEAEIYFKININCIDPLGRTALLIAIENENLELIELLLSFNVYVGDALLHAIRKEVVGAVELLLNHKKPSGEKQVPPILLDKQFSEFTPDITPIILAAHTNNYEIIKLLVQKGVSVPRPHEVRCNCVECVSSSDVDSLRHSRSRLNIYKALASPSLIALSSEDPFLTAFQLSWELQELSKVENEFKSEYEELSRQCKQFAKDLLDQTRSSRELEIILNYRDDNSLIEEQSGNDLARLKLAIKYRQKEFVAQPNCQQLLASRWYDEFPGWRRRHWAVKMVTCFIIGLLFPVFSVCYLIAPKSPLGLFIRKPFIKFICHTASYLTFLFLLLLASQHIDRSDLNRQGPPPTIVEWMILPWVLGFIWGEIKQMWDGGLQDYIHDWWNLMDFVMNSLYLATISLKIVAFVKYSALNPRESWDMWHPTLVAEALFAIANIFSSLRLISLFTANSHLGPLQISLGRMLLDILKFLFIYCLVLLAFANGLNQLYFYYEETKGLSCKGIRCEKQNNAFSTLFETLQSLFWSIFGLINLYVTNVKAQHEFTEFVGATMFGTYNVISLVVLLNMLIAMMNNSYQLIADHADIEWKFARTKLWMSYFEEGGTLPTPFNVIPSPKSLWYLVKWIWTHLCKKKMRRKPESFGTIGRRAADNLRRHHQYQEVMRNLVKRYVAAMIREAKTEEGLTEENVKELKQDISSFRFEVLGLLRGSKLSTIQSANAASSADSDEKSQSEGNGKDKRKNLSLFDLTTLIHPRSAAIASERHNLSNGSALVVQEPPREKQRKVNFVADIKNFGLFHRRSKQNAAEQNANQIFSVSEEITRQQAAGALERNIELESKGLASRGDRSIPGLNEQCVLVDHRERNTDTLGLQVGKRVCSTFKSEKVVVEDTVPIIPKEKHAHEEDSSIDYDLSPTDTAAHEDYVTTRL
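Technique: kinetic Fluo4 calcium fluorescence; Test system: TRPC4beta and mu-opioid receptor HEK293 stable cells; Measure: B-scored integrated calcium fluorescence ratio; Benchmarks: low control buffer alone, high control maximal DAMGO; Schedule: 45 min room-temperature Fluo4 loading, 110 s read.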
TRPC4 potent – positive allosteric modulators of TRPC4, primary screen, cell-based, mouse TRPC4beta, HEK293 mu-opioid, Fluo-4 calcium; DAMGO EC20, Fluo-4 Ca2+ flux; active compounds read high; AID 2227, 2009; Short transient receptor potential channel 4 (Mus musculus), Q9QUQ5; 0.42% of 310,000 active; B-score at 10 µM;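 active = B-score of calcium response area above 5 SD of library B-scores, with initial fluorescence ratio within 5 SD of library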;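 note: B-score of integrated fluorescence ratio over time as area under calcium response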
TRPC6 inhibitor – mouse TRPC6 channel inhibitors, primary screen, cell-based, HEK293, membrane potential dye; ACh-evoked depolarization; active compounds read low; B-score at 10 µM; 1.1% of 310,000 active;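 active = B-score under library mean minus 3 SD, initial fluorescence not abnormally high, positive integrated signal ratio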;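 note: B-score derived from integrated fluorescence ratio over the kinetic read; more negative B-score means stronger inhibition of depolarization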
TRPC6 activator – mouse TRPC6 channel activators, primary screen, cell-based, HEK293, membrane potential dye; Short transient receptor potential channel 6 (Mus musculus), Q61143; HEK293-TRPC6 membrane potential dye fluorescence; active compounds read high; B-score at 10 µM; 0.13% of 310,000 active;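 active = B-score of the integrated fluorescence ratio above library mean plus 3 SD, and starting fluorescence ratio within library mean plus 5 SD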;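 note: higher score means more depolarization so channel activation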
TRPC4 block – inhibitors of mouse TRPC4 channel, primary screen, Fluo4 calcium, HEK293 TRPC4beta/mu-opioid cells; Short transient receptor potential channel 4 (Mus musculus), Q9QUQ5; DAMGO-evoked Fluo4 calcium flux; active compounds read low; B-score at 10 µM; 0.39% of 300,000 active;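 active = B-score over 3 SD under the library average, no early fluorescence shift, positive overall ratio signal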
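Assay system: HEK293 cells with stable TRPC4beta plus mu-opioid receptor expression. Dosing: single dose. Measured by: Fluo4 Ca2+ flux fluorescence. Also added: DAMGO in two steps, submaximal then maximal. Read-out: B score from integrated Fluo4 fluorescence ratio.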
TRPC4 sel inh 2 – second selectivity test of TRPC6 inhibitors: effect on mouse TRPC4; shares compounds with TRPC6 inhibitor; HEK293 TRPC4/MOR, membrane potential dye fluorescence; channel activated by saturating DAMGO dose; inhibition, % at 10 µM; 42% of 920 active; AID 2776;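 active = compounds whose fluorescence signal differed from control wells by over 3 SD, either direction, in both duplicate plates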
TRPC4 spec – mouse TRPC4 modulation by TRPC6 hits, confirmation, selectivity assay for TRPC6 inhibitor project, cell-based, HEK293 TRPC4/mu-opioid, membrane potential dye. 61% of 920 active. shares compounds with TRPC6 inhibitor. membrane potential fluorescence. activity change, negative = inhibition, % at 10 µM;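 active = rise or fall in signal beyond 3 SD of buffer-only wells in both replicate plates, either sign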;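 note: integrated kinetic ratio of fluorescence range over baseline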
HEK293 MPD ctr 2-1 – nonspecific membrane potential effects, parental HEK293, confirmation, counter-screen for TRPC6 inhibitor project, cell-based, second counter screen; parental HEK293 membrane potential dye fluorescence; maximal acetylcholine challenge after compound addition; signal change vs control, % at 10 µM; 31% of 920 active; AID 2779, 2010; shares compounds with TRPC6 inhibitor;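 active = membrane potential signal moving either way by over 3 SD of the maximum-effect control, in both duplicate plates, meaning non-specific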
HEK293 MPD ctr-1 – membrane potential modulation in parental HEK293, confirmation, counter-screen for TRPC6 inhibitor project, cell-based. shares compounds with TRPC6 inhibitor. parental HEK293 membrane potential dye fluorescence. membrane potential signal change, % at 10 µM. 60% of 920 active;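 active = membrane potential signal shifting up or down by more than 3 SD of buffer-only wells, on both duplicate plates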
HEK293 MPD ctr-2 – parental HEK293 membrane potential modulation, confirmation, counter-screen for TRPC6 modulator project, cell-based. shares compounds with TRPC6 inhibitor. membrane potential dye fluorescence. membrane potential signal change, % at 10 µM. 51% of 2,400 active. AID 488924, 2010;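 active = membrane potential signal moves up or down beyond 5 SD from buffer-only wells, on both duplicate plates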
HEK293 MPD ctr 2-2 – second check of TRPC6 modulator effects in parental HEK293 cells | shares compounds with TRPC6 inhibitor | membrane potential dye fluorescence; after compound, maximal acetylcholine stimulation | inhibition, % at 10 µM | 14% of 2,400 active | AID 488926;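 active = membrane potential signal drops by more than 5 SD from the mean control signal, in both duplicate plates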;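 note: plate controls were acetylcholine ECmax control wells for no effect and buffer only wells for full effect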
TRPC4 ctr mod – TRPC4 modulation by TRPC6 hit compounds, confirmation, selectivity assay for TRPC6 modulator project, cell-based, HEK293 TRPC4/mu-opioid, membrane potential dye, mouse. shares compounds with TRPC6 inhibitor. membrane potential fluorescence. percent change from control (negative = decrease, positive = increase), % at 10 µM. 69% of 2,400 active. AID 488927, 2010;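 active = membrane potential signal moved up or down beyond 5 SD of buffer control wells, in both duplicate plates, actives on both sides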;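 note: plate controls were assay buffer wells for no effect and DAMGO maximal-effect wells for full effect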
TRPC4 ctr inh 2 – mouse TRPC4 off-target activity of TRPC6 modulators, second screen; shares compounds with TRPC6 inhibitor; HEK293 TRPC4/mu-opioid, membrane potential dye fluorescence; stimulated with maximal-effect DAMGO; inhibition, % at 10 µM; 55% of 2,400 active; AID 488928;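 active = drop in membrane potential signal beyond 5 SD of the control wells in both duplicate plates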;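 note: TRPC4 counter screen for TRPC6 hits run under conditions tuned for TRPC6 not TRPC4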
TRPC6 block conf – mouse TRPC6 channel inhibitors, confirmation, HEK293 cells, membrane potential dye, duplicate | shares compounds with TRPC6 inhibitor | ACh-evoked depolarization | inhibition, % at 10 µM | 43% of 3,300 active | AID 488960, 2010;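 active = fluorescence ratio falls more than 5 SD below the full-stimulation control mean, in both duplicate runs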;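 note: integrated fluorescence ratio of peak minus minimum over baseline after agonist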
TRPC6 act confirm – mouse TRPC6 channel activators, confirmation, HEK293 cells, membrane potential dye, duplicate | HEK293-TRPC6 membrane potential dye fluorescence, FDSS | shares compounds with TRPC6 inhibitor | 11% of 2,800 active | activation, % at 10 µM;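 active = ratio signal rise beyond 5 SD above unstimulated control wells' mean, seen in both duplicate runs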;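 note: plate controls were buffer EC0 wells for no effect and acetylcholine ECmax response for full effect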
An asterisk follows results filed as active; i = inactive; . = not tested or not shown; + = active, no number. Rows were chosen to be rich in hits. Some 2.3% of all compounds tested hit in one or more screens of this group.

SMILES | TRPC4 act | TRPC4 potent | TRPC6 inhibitor | TRPC6 activator | TRPC4 block | TRPC6 block conf | TRPC6 act confirm | others
O=c1[nH]c2ccc(S(=O)(=O)N3CCN(c4ccccc4F)CC3)cc2s1 | i | i | -8* | i | i | i | i | TRPC4 sel inh 2=i;TRPC4 spec=0.3%*;HEK293 MPD ctr 2-1=226%*;HEK293 MPD ctr-1=i
COc1ccc(CCNC(=O)C(=O)NCC2CCCN2S(=O)(=O)c2ccccc2)cc1OC (stereo not given) | i | i | i | i | i | . | .
Cc1ccc(NC(=O)CCC(=O)c2cccs2)c(O)c1 | i | i | i | i | i | . | .
CCC(C)(C)n1nnnc1C(c1cc2cc3c(cc2[nH]c1=O)OCO3)N1CCCCC1 (stereo not given) | i | i | -5.9* | i | i | i | . | HEK293 MPD ctr-2=i;HEK293 MPD ctr 2-2=i;TRPC4 ctr mod=i;TRPC4 ctr inh 2=i
CCCCNC(=O)c1ccc(NC(C)=O)c(Cl)c1 | i | i | i | i | i | . | .
COCCCN1CC(=O)N2C(c3ccccc3)c3[nH]c4ccccc4c3C[C@H]2C1=O (stereo not given in full) | i | i | i | i | i | . | .
CCn1cc(CN2CCCC(CNC(=O)COc3ccccc3OC)C2)c(C)n1 (stereo not given) | i | i | i | i | i | . | .
COc1cc(CN2CCc3ccccc3C2)ccc1O | i | i | i | i | i | . | .
CCOc1[nH]n(-c2ccccc2)c(=O)c1C=Nc1ccc(F)cc1F | i | i | i | i | i | . | .
C/C(CC(=O)Nc1cccc(C(F)(F)F)c1)=N\NC(=O)C1CCCCC1 | i | i | i | i | i | . | .
CCOC(=O)/C(=C/C=C1\Sc2cc(C)c(C)cc2N1CC)C(C)=O | i | i | -5* | i | i | i | . | HEK293 MPD ctr-2=+;HEK293 MPD ctr 2-2=+;TRPC4 ctr mod=282%*;TRPC4 ctr inh 2=52%*
CCOc1ccc(Nc2cc(C)nc3ccc(C)cc23)cc1 | i | i | -6.4* | i | i | 50%* | i | HEK293 MPD ctr-2=-135%*;HEK293 MPD ctr 2-2=i;TRPC4 ctr mod=-29%*;TRPC4 ctr inh 2=58%*
C/C(=N\NC1=NCCN1)c1ccc(N)c([N+](=O)[O-])c1 | i | i | -6* | i | i | 48%* | i | HEK293 MPD ctr-2=i;HEK293 MPD ctr 2-2=108%*;TRPC4 ctr mod=i;TRPC4 ctr inh 2=32%*
Cc1ccc(-c2nnn(C/C(N)=N/O)n2)cc1 | i | i | i | i | i | . | .
O=C(NCC1CCCO1)c1cc2ccccc2o1 (stereo not given) | i | i | i | i | i | . | .
CCOC(=O)c1cnc2c(C)c(C)ccc2c1NCCN1CCOCC1 | i | i | -5.8* | i | i | i | i | HEK293 MPD ctr-2=86%*;HEK293 MPD ctr 2-2=77%*;TRPC4 ctr mod=28%*;TRPC4 ctr inh 2=33%*
Cc1cc(C)nc(/N=C(\N)Nc2cc([N+](=O)[O-])ccc2C)n1 | i | i | -7.1* | i | i | 58%* | i | HEK293 MPD ctr-2=-166%*;HEK293 MPD ctr 2-2=i;TRPC4 ctr mod=-28%*;TRPC4 ctr inh 2=48%*
CCCCCCC(=O)N1CCCC(c2nc(-c3cccc(OC)c3)no2)C1 (stereo not given) | i | i | -5.9* | i | i | 64%* | . | HEK293 MPD ctr-2=i;HEK293 MPD ctr 2-2=i;TRPC4 ctr mod=10%*;TRPC4 ctr inh 2=30%*
S=C(Nc1ccc(Nc2ccccc2)cc1)N1CCN(c2ncccn2)CC1 | i | i | i | i | i | . | .
CSc1nnc(C2CCN(CC(=O)Nc3ccccc3N3CCOCC3)CC2)n1C(C)C | i | i | i | i | i | . | .
CCCn1c(NCc2ccc3c(c2)OCO3)nc2ccccc21 | i | i | -5.2* | i | i | 44%* | i | HEK293 MPD ctr-2=i;HEK293 MPD ctr 2-2=i;TRPC4 ctr mod=8.0%*;TRPC4 ctr inh 2=74%*
COC(=O)C1=NN(C(=O)c2ccc(Cl)cc2)C(O)(c2ccccc2)C1 (stereo not given) | 59* | i | i | 16* | i | . | 190%* | HEK293 MPD ctr-2=321%*;HEK293 MPD ctr 2-2=i;TRPC4 ctr mod=73%*;TRPC4 ctr inh 2=i
COc1cc(OC)cc(C(=O)NNC(=S)Nc2ccc(S(N)(=O)=O)cc2)c1 | i | i | i | i | i | . | .
Cc1ccc(OCc2cc(C(=O)N(C)Cc3cnc4ccccn34)no2)cc1C | i | i | i | i | i | . | .
CC(=O)c1ccc(OCCCN2CCCCC2)cc1 | i | i | -5.1* | i | i | i | i | HEK293 MPD ctr-2=i;HEK293 MPD ctr 2-2=i;TRPC4 ctr mod=i;TRPC4 ctr inh 2=i
